Experiment: Toxicity liver stage against HepG2, at 10uM
Assay type: cell-based
Design: test concentration 10 uM, cell line HepG2-A16-CD81EGFP
Details: human, HepG2-A16-CD81EGFP cells; read-out: INHIBITION
In short: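 Uninfected HepG2-A16-CD81EGFP cells, 3 × 10^3 per well, 1536-well, plated on prespotted compound at 10 μM final, parasite-free screening media added to match infected plates; puromycin 10 μM positive, DMSO 0.5% negative; run in parallel with 48 h PbLuc assay at 37 °C, 5% CO2; viability by CellTiter-Glo luminescence, normalized to controls.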

SMILES | cytotoxicity at 10 µM
CCNC(=O)[C@@H]1C[C@@H](NC(=O)c2ccc(C)cc2O)CN1CCCSC | -125%
Cc1csc(N2CCC(CCN3CCCC3=O)CC2)n1 | -5.7%
CC(C)CNC(=O)c1ccc(NC(=O)NC(C)(C)CO)cc1Cl | 6.27%
COc1ccc(N2CCC(N(C)C(C)C(=O)N(C)C)CC2)cc1 (stereo not given) | 11%
O=C(CNCCn1cccn1)NCC1(c2ccccc2)CCCC1 | -5.92%
Cc1ccc(C(=O)N2C[C@@H]3OCCN(C(C)C)[C@@H]3C2)cn1 | -81.7%
c1cc(CCn2ccc(NC3CCSCC3)n2)ccn1 | 5.55%
Cc1cc(CN2C[C@@H](C)[C@@]3(CCN(C)C3=O)C2)oc1C | 8.34%
O=C(CCc1ccccn1)NC1CCN(c2cccc(Cl)c2)C1 (stereo not given) | 17.1%
CCS(=O)(=O)CC(=O)Nc1ccccc1N1CCc2ccccc21 | 9.26%
Cc1nc(C2CCCN2CCCS(=O)(=O)c2ccccc2)no1 (stereo not given) | -4.42%
CCc1ccc(C(=O)N2CCCC(n3cncn3)C2)o1 (stereo not given) | -9.78%
c1cc(CN2CCC(c3ccncc3)CC2)cc(Cn2cccn2)c1 | -10.1%
Cc1ccc(N2CCCN(C(=O)CCc3nccs3)CC2)nn1 | -7.91%
O=C(O)c1cc(C=Cc2cccc3ccccc23)ncn1 | -12.1%
CSCCc1n[nH]c2c1CN(S(=O)(=O)c1cn(C)c(C)n1)CC2 | 8.58%
CC(C)Cc1cc(C(=O)N2CC(OCc3ccccc3F)C2)n(C)n1 | 8.92%
COc1cc(-c2noc(C(CC(C)C)N3CCCCC3=O)n2)ccn1 (stereo not given) | -60.8%
c1ccc(-c2cc(CN3CCC(c4ccn[nH]4)CC3)on2)cc1 | 7.98%
O=C(C1CCOC1)N1CCc2ncnc(-c3cccnc3)c2CC1 (stereo not given) | -3.13%
COc1ccc(CN2CCO[C@H]3[C@H](OCCN4CCCC4)CC[C@@H]32)cc1 | 0.471%
COc1ccc(CN2C[C@@H](CN(C)C)[C@@H](CO)C2)c(Cl)c1OC | -8.44%
CN1CCCC1CNC(=O)CCCOc1ccc(I)cc1 (stereo not given) | -14%

SMILES | cytotoxicity at 10 µM
CN(C)c1cc2c(nn1)CCN(C(=O)c1cc3ccccc3o1)C2 | -5.39%
O=C(NCc1cccnc1)N1CCSCC1CCO (stereo not given) | -1.46%
CC(C)CN1CCNC(=O)C12CCN(C(=O)c1ccccn1)CC2 | 5.25%
Cn1ccnc1CNC(=O)CC1CCCCO1 (stereo not given) | 1.24%
CCC(CO)N(Cc1ccco1)C(=O)c1ccccc1NC (stereo not given) | 2.1%
CC(=O)N1CCO[C@@H]2CN(S(=O)(=O)c3ccc(F)cc3)CC[C@@H]2C1 | 13.7%
COc1ccc(CN2CC3(CCNCC3)CCC2=O)c(F)c1F | 10.9%
CC(C)NC(=O)[C@@H]1C[C@@H](N)CN1C(=O)c1cc2c([nH]c1=O)CCCC2 | -0.869%
CCn1nc2c(cc1=O)CN(CC(=O)Nc1nccs1)CC2 | -4.74%
CCOc1ccccc1N(C)C(=O)c1cscn1 | -0.704%
CCOC(=O)c1coc(N2CCC(N3CCC(O)CC3)CC2)n1 | 6.41%
O=C(CCSc1ccccc1)NCC1CCN(Cc2ccsc2)CC1 | -6.93%
Cc1ccc(CN2CCC3(CC2)C(=O)Nc2ccccc23)s1 | 2.88%
CC(C)OCc1ncn2c1CN(Cc1ccc(F)cc1)CCC2 | 1.39%
O=C(c1cnc(-c2cccs2)s1)N1CCCC(n2cccn2)C1 (stereo not given) | -10.8%
Cn1cc(C2CCCN2C(=O)Cn2ccc3ccccc32)cn1 (stereo not given) | 5.08%
O=C(CC1CC1)N1Cc2nccn2CC(CN2CCCC2)C1 (stereo not given) | -67.7%
Fc1ccc(C2(CNCCc3cccs3)CCOC2)cc1 (stereo not given) | -149%
Cc1cccc(C2(C(=O)NS(=O)(=O)c3cnn(C)c3)CCCC2)c1 | -3.62%
OC1CCN([C@@H]2CCN(c3nc(-c4ccccc4)no3)C[C@H]2O)CC1 | -9.88%
Cc1nc(C)n(C2CCCN(C(=O)c3ccc(OC(C)C)nc3)C2)n1 (stereo not given) | -5.92%
Cc1ccc(OC2(C(=O)O)CCN(C(=O)CCc3ccco3)CC2)cc1 | -8.06%

— ChEMBL document CHEMBL4513216, “Probing the Open Global Health Chemical Diversity Library for Multistage-Active Starting Points for Next-Generation Antimalarials” (ACS Infect Dis, 2020)
